Screening results as filed in PubChem BioAssay.
Tn6 DDE FP – inhibitors of Tn6 peptide binding to fibrin DD(E), primary screen, biochemical, fluorescence polarization, human fibrin, Tn6 probe. Fibrinogen beta chain (Homo sapiens), P02675. Fibrin DD(E) TRITC-Tn6 fluorescence polarization displacement. inhibition, % at 8.3 µM. hit rate 0.21% among 370,000. AID 720509, 2013;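 active = inhibition above a per-campaign cutoff: mean of compounds within control limits plus 3 SD, cut at about 15% in these data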;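 note: 0% = median of all compound wells on the plate and 100% = blocking peptide control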
GRK2 aptamer HTS – compounds blocking aptamer binding on GRK2 – biochemical, human GRK2, bead flow cytometry, HTS, primary screen; FAM-aptamer displacement from GRK2; Beta-adrenergic receptor kinase 1 (Homo sapiens), P25098; hit rate 0.59% among 330,000; AID 488847, 2010; inhibition of aptamer binding, % at 10 µM;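 active = inhibition of aptamer binding above 40%, roughly 3 SD of noise, on plates passing a quality check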;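 note: median bead fluorescence of bound FAM aptamer so fluorescent compounds give negative values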
Target sequence (P25098 whole entry, looked up): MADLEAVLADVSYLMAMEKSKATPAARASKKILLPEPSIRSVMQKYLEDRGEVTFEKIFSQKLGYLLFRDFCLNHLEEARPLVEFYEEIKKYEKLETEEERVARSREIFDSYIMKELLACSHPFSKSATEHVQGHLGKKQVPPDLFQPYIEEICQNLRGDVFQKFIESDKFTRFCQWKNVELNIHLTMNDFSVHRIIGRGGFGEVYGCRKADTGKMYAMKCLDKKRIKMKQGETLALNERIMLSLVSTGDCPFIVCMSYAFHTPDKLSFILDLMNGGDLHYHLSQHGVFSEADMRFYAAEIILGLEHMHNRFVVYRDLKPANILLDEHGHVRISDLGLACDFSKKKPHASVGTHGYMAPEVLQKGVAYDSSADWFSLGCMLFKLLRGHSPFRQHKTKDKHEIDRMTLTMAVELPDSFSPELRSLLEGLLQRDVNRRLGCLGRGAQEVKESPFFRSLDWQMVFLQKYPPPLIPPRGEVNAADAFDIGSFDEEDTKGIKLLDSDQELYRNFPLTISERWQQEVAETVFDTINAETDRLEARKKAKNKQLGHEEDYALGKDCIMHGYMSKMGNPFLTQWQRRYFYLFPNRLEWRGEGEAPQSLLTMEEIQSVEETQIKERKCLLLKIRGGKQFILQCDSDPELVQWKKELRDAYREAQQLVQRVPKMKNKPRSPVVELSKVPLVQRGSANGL
DDE Tn7 FP inh – inhibitors of Tn7 peptide binding to fibrin DD(E), primary screen, biochemical, fluorescence polarization, human fibrin, Tn7 probe; inhibition, % at 8.3 µM; AID 720508, 2013; hit rate 0.13% among 370,000; FP displacement of FITC-Tn7 peptide from fibrin DD(E); 0% = median of compound wells per plate;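 active = inhibition above the mean of compounds falling within the control limits plus 3 SD of them, cut at about 14% in these data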;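 note: 0% = plate median of compound wells and 100% = 10 µM Aha-Tn7 peptide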
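system = human fibrin DD(E) protein | quantity = DD(E) 2 µM final | medium = Tris/NaCl/CaCl2 buffer, pH 7.8 | also added = labelled Tn7 tracer, 0.1 µM | compound dosing = single point at 8.3 µM | timing = compound with protein 10 min, then 3 h after probe, room temperature | signal = FP measurement | benchmarks = Aha-Tn7 high control | repeats = one replicate per compound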
Ins promoter up – insulin promoter activators in MIN6 cells, imaging, high-content screening, mouse beta cells; MIN6 insulin promoter-GFP reporter; active compounds read high; z-score at 5 µM; hit rate 0.3% among 190,000;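 active = z-score above 3 at 5 µM with at least 500 cells counted in the well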
ABCG2 inh – ABCG2 efflux pump inhibitors, primary screen, multiplex with ABCB1, IgMXP3 cells, flow cytometry. Broad substrate specificity ATP-binding cassette transporter ABCG2 (Homo sapiens), Q9UNQ0. JC-1 efflux. inhibition, % at 6.6 µM. hit rate 0.1% among 190,000. AID 1325, 2008;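 active = inhibition above 80%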;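 note: 0% = DMSO and 100% = nicardipine control wells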
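test system = two drug-resistant human cell lines, ABCG2 and ABCB1 | amount = 3 million cells/mL final, two lines in 1:1 ratio | reagent = JC-1 transporter substrate | doses = one concentration, 6.6 µM final | incubation = 10 min at 25 °C | signal = flow cytometric JC-1 green MFI at 530 nm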
ABCB1 block – ABCB1 efflux pump inhibitors, primary screen, cell-based, multiplex, flow cytometry, ABCG2 counter-screen | hit rate 0.067% among 190,000 | CCRF-Adr cells, JC-1 efflux | inhibition, % at 6.6 µM; in the data active = inhibition above about 40%;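 note: 0% = vehicle and 100% = reference inhibitor; higher value means more JC-1 retained so stronger ABCB1 efflux block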
GRK2 CP1 – GRK2 aptamer-displacing inhibitors, retest, confirmation, biochemical, cherry pick 1, bead flow cytometry. shares compounds with GRK2 aptamer HTS. bead-bound GRK2, FAM-aptamer displacement. aptamer displacement, % at 10 µM. hit rate 4% among 2,000. AID 504451, 2011;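 active = aptamer displacement above 40%, near three times the noise of non-fluorescent compounds, on plates passing quality checks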;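 note: negative values mostly reflect intrinsic compound fluorescence rather than true enhancement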
Aptamer quench 1 – fluorescent aptamer quenching in GRK2 counter-screen dose response; shares compounds with GRK2 aptamer HTS; Fluorescent RNA aptamer beads, flow cytometry; active compounds read high; fluorescence change (kMESF span), kMESF (test concentration not listed); 110 tested, under 10 active;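 active = compounds whose bead fluorescence drops by more than 37 kMESF across the dose range, marking them as dye quenchers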
Aptamer quench SP – quenches fluorescent RNA aptamer, GRK2 hit artifact; shares compounds with GRK2 aptamer HTS; Carboxyfluorescein RNA aptamer on beads, flow cytometry quenching; active compounds read low; fluorescence response (% of DMSO), % at 10 µM; 2,000 tested, under 10 active;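 active = compounds that quench the bead-bound fluorescent RNA probe, cutting fluorescence to under half of the solvent control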;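 note: counterscreen run without GRK2 so only probe quenching by compound is measured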
* = called active by the depositor. A selection: hits, their analogues and other compounds. The true share with any hit is near 0.99%.

What do the screens show for `NC(=O)c1ccsc1NC(=O)CCS(=O)(=O)c1ccccc1`?
Tn6 DDE FP: 5; GRK2 aptamer HTS: 3; DDE Tn7 FP inh: -7; Ins promoter up: 0.66; ABCG2 inh: -3; ABCB1 block: -1

How did COCCN1C(=O)CN(S(C)(=O)=O)CC1(C)C(=O)Nc1ccc2c(c1)OCCO2 (centres undefined) do in these assays?
Tn6 DDE FP: 0; DDE Tn7 FP inh: 0

Results for C[C@@H]1ON(C)[C@H]2C[C@H]3c4cc(Nc5ccccc5)ccc4CCN3C[C@@H]12 ?
Tn6 DDE FP: -1; DDE Tn7 FP inh: 1

How did Cc1ccc2c(c1)/C(=C/c1ccco1)C(=O)N2 do in these assays?
Tn6 DDE FP: 1; GRK2 aptamer HTS: 94*; DDE Tn7 FP inh: -1; Ins promoter up: -0.06; ABCG2 inh: 0; ABCB1 block: 0; GRK2 CP1: 0; Aptamer quench SP: 98

How did Cc1ccccc1CCN(CC(=O)NCc1ccc(F)cc1)C(=O)c1csnn1 do in these assays?
Tn6 DDE FP: -3; GRK2 aptamer HTS: 70*; DDE Tn7 FP inh: 7; GRK2 CP1: 1; Aptamer quench SP: 99

Results for Cc1cc(Br)cn2c(Cc3cccc(Cl)c3)c(-c3cccc(Cl)c3)nc12 ?
Tn6 DDE FP: 0; DDE Tn7 FP inh: 3

What do the screens show for `CCOC(=O)C(C)Sc1nc2c(c(=O)[nH]c(=O)n2C)n1C/C=C(/C)Cl` (centres undefined)?
Tn6 DDE FP: 5; GRK2 aptamer HTS: 58*; DDE Tn7 FP inh: -9; Ins promoter up: -0.25; ABCG2 inh: 8; ABCB1 block: 1; GRK2 CP1: 58*; Aptamer quench 1: -0.8; Aptamer quench SP: 97

How did CC1CC(C)CN(S(=O)(=O)c2ccc(NC(=O)c3ccc(=O)[nH]c3)cc2)C1 (centres undefined) do in these assays?
Tn6 DDE FP: 4; GRK2 aptamer HTS: 2; DDE Tn7 FP inh: -6

How did COC(CNC(=O)c1cn(C)c2ccc(S(=O)(=O)N3CCOCC3)cc2c1=O)OC do in these assays?
Tn6 DDE FP: -9; GRK2 aptamer HTS: 1; DDE Tn7 FP inh: -2

How did C=CCN(CC#CC1=CCCCC1)CC1CC1 do in these assays?
Tn6 DDE FP: 3; DDE Tn7 FP inh: 9

How did COC(=O)C[C@H]1CC[C@@H]2[C@H](COc3ccc(NC(=O)c4cccc(Cl)c4)cc3C(=O)N2C)O1 do in these assays?
Tn6 DDE FP: 1; DDE Tn7 FP inh: -5

How did Cc1ccc(/C=C2/C(=N)N3N=C(CC(=O)N4CCCC4)SC3=NC2=O)o1 do in these assays?
Tn6 DDE FP: -5; GRK2 aptamer HTS: 0; DDE Tn7 FP inh: -5; GRK2 CP1: 0; Aptamer quench SP: 98

Results for O=Cc1cccc(OC(=O)/C=C/c2ccco2)c1 ?
Tn6 DDE FP: -9; GRK2 aptamer HTS: 62*; DDE Tn7 FP inh: -4; GRK2 CP1: 5; Aptamer quench SP: 97

What do the screens show for `CC(=O)N1CCSc2ccc(S(=O)(=O)NCCc3ccc(C)cc3)cc21`?
Tn6 DDE FP: -2; GRK2 aptamer HTS: 0; DDE Tn7 FP inh: -4

Results for CCN1/C(=C/C(C)=C/c2sc3ccccc3[n+]2CC)Sc2ccccc21 ?
Tn6 DDE FP: -17; GRK2 aptamer HTS: 100*; DDE Tn7 FP inh: -4; Ins promoter up: -3.5; ABCG2 inh: -11; ABCB1 block: 1; GRK2 CP1: 99*; Aptamer quench 1: 0.6; Aptamer quench SP: 92

How did O=C(COC(=O)c1ccc(OC(F)(F)F)cc1)Nc1ncccn1 do in these assays?
Tn6 DDE FP: 6; GRK2 aptamer HTS: 41*; DDE Tn7 FP inh: -7; GRK2 CP1: 3; Aptamer quench SP: 94

Results for Cc1cc(C)n(CC(=O)c2ccc(Br)cc2)c(=O)c1C#N ?
Tn6 DDE FP: -3; GRK2 aptamer HTS: 71*; DDE Tn7 FP inh: -8; Ins promoter up: 0.39; ABCG2 inh: 2; ABCB1 block: 0; GRK2 CP1: -7; Aptamer quench SP: 102

Results for CC(Oc1ccccc1)c1ccnn1S(C)(=O)=O (centres undefined) ?
Tn6 DDE FP: 0; GRK2 aptamer HTS: 38; DDE Tn7 FP inh: -5; ABCG2 inh: 3; ABCB1 block: 2; GRK2 CP1: 1; Aptamer quench SP: 98

What do the screens show for `O=C(NCc1ccccc1)C(c1ccncc1)N(C(=O)c1csnn1)c1ccccc1F` (centres undefined)?
Tn6 DDE FP: 8; GRK2 aptamer HTS: 95*; DDE Tn7 FP inh: -5; GRK2 CP1: 0; Aptamer quench SP: 99

What do the screens show for `COc1ccc(O)c(/C=N/NC(=O)c2cc(=O)[nH]c3ccccc23)c1`?
Tn6 DDE FP: 6; GRK2 aptamer HTS: 68*; DDE Tn7 FP inh: 2; Ins promoter up: 0.59; GRK2 CP1: 0; Aptamer quench SP: 102

What do the screens show for `CCN1CCN(CCCOc2ccc(-c3ccccc3)cc2)CC1`?
Tn6 DDE FP: -6; GRK2 aptamer HTS: 30; DDE Tn7 FP inh: 0; Ins promoter up: -0.77; ABCG2 inh: 3; ABCB1 block: 1; GRK2 CP1: -8; Aptamer quench SP: 104
